This is a sample that favours compounds with a hit; in the whole collection about 2.9% have one here.
IMP-1 inhibitor: inhibitors of Pseudomonas aeruginosa IMP-1 metallo-beta-lactamase; 290,000 compounds, 0.45% hits; inhibition, % at 5.6 µM; purified IMP-1, nitrocefin hydrolysis, epi-absorbance fluorescence;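 active = inhibition above the mean plus 3 SD of all compounds in the same screening run, cut at about 4.5% in these data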;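 note: 0% = IMP-1 with DMSO and 100% = DMSO wells lacking enzyme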
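System – purified recombinant IMP-1 beta-lactamase · Input – IMP-1 dispensed at 0.2 nM · Timing – 15 min preincubation plus 25 min reaction at 25 °C · Signal – Epi-absorbance fluorescence, 480 nm excitation, 530 nm emission · Measure – percent IMP-1 inhibition derived from blank-referenced optical density · Controls – Enzyme-plus-DMSO low control, enzyme-free DMSO high control · Replication – singlicate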
PolyA inhibitor: yeast polyadenylation inhibition. AID 1875. activity score, % at 12 µM. 300,000 compounds, 0.02% hits. S. cerevisiae SKY197-pL101 polyadenylation reporter, beta-gal luminescence; efflux-impaired pdr1/pdr3 knockout yeast; score 100 = 6 SD above DMSO;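 active = lowest replicate activity score at least 50, where 100 means six control SD above control mean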;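 note: yeast exposed to compound for 9 h at 30 °C; higher score means more reporter readthrough which indicates perturbed polyadenylation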
NALP3 yeast inh: NALP3 inhibition in yeast; inhibition, % at 10 µM; AID 2825; 330,000 compounds, 0.39% hits; Yeast reconstituted NLRP3/ASC/caspase-1, beta-gal luminescence, 24 h;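 active = inhibition of 50% or more; inactive = inhibition below 50%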;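 note: plate controls were induced DMSO wells for no effect and uninduced yeast grown without galactose for full effect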
SUMO Mot1 rescue: SUMOylation pathway inhibition by Mot1-301 growth rescue; S. cerevisiae Mot1-301 growth rescue, ATP luminescence, 38.5C; percent above DMSO median, 100 means doubled; 320,000 compounds, 1% hits; growth rescue, % at 18.8 µM; AID 2716;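 active = every valid replicate shows activation above 250% relative to neutral control wells; inactive = the rest, any valid replicate at or below 250%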;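 note: OY570 slx delta 5 strain wells were the positive control but not used for scaling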
NALP1 yeast inh: blocks the NALP1 inflammasome reconstituted in yeast; S. cerevisiae NALP1/ASC/caspase-1 growth, X-gal OD620, 72 h; inhibition, % at 10 µM; 280,000 compounds, 0.61% hits; in the data active = inhibition mostly above about 24%, no sharp cut-off; inactive = mostly below about 32%
VIM-2 inh: blocks Pseudomonas aeruginosa VIM-2 metallo-beta-lactamase | inhibition, % at 5.6 µM | purified VIM-2, nitrocefin hydrolysis, epi-absorbance fluorescence | 290,000 compounds, 0.89% hits;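 active = inhibition above the mean of all tested compounds plus 3 SD, cutoff set per screening run, cut at about 7.5% in these data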;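 note: red hydrolysis product quenches plate fluorescence so inhibitors raise well fluorescence; 0% = enzyme with DMSO and 100% = DMSO without enzyme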
* = called active by the depositor.

Results for COc1cc(NC(=S)N2CCN(C)CC2)cc(OC)c1 ?
IMP-1 inhibitor: -1.0; PolyA inhibitor: 3.8; NALP3 yeast inh: 8.0; SUMO Mot1 rescue: -15.1; NALP1 yeast inh: 12.7; VIM-2 inh: 1.8

Results for CCOc1ccc(-c2cc(C(=O)NCCCN3CCN(CC)CC3)c3ccccc3n2)cc1 ?
IMP-1 inhibitor: -2.3; PolyA inhibitor: 21.5; NALP3 yeast inh: -0.5; SUMO Mot1 rescue: -2.5; NALP1 yeast inh: 31.0*; VIM-2 inh: 3.3

How did CCOc1ccccc1NC(=O)C(CC(C)C)NC(=O)C1CCC(C)CC1 (stereo not drawn) do in these assays?
IMP-1 inhibitor: -3.1; PolyA inhibitor: 7.8; NALP3 yeast inh: 4.8; SUMO Mot1 rescue: 14.8; NALP1 yeast inh: 42.9*; VIM-2 inh: -5.3

What do the screens show for `COc1ccc(CNC(=O)C2CCCN(c3ncnc4c3nc3n4CCCCC3)C2)cc1` (stereo not drawn)?
IMP-1 inhibitor: -2.3; PolyA inhibitor: 19.1; NALP3 yeast inh: 9.5; SUMO Mot1 rescue: 12.4; NALP1 yeast inh: 13.1; VIM-2 inh: 1.0

How did C/C(=N\NC(=S)NCCc1ccccc1)c1ccc(O)cc1O do in these assays?
IMP-1 inhibitor: -3.1; PolyA inhibitor: 12.2; NALP3 yeast inh: 16.9; SUMO Mot1 rescue: 8.0; NALP1 yeast inh: -23.9; VIM-2 inh: -3.5

How did CC1=CCC[C@@H]2[C@@](C)(CC/C(C)=C/C(=O)O)[C@H](C)CC[C@@]12C do in these assays?
IMP-1 inhibitor: -2.7; PolyA inhibitor: -7.0; NALP3 yeast inh: 45.8; SUMO Mot1 rescue: -16.5; NALP1 yeast inh: 44.1*; VIM-2 inh: -0.4

Results for Cc1ccc(C2c3[nH]c4ccccc4c3C[C@H]3C(=O)N(c4ccccc4C(=O)N4CCC[C@H]4C(=O)O)C(=O)N23)cc1 (stereo partly drawn) ?
IMP-1 inhibitor: -3.6; PolyA inhibitor: 5.9; NALP3 yeast inh: 4.8; SUMO Mot1 rescue: 604.8*; NALP1 yeast inh: 7.3; VIM-2 inh: -1.5

What do the screens show for `Cc1cccc(Cn2c(C(C)(C)C)cc3cccnc32)c1`?
IMP-1 inhibitor: -0.5; PolyA inhibitor: -11.0; NALP3 yeast inh: 13.7; SUMO Mot1 rescue: -17.0; NALP1 yeast inh: 48.2*; VIM-2 inh: -0.8

How did COc1ncnc2c1ncn2CC1COC(C)(C)O1 (stereo not drawn) do in these assays?
PolyA inhibitor: -0.8; NALP3 yeast inh: -2.7; SUMO Mot1 rescue: 672.9

What do the screens show for `NCCNC(=O)Cn1c(=O)c2c3c(sc2n(Cc2ccccc2)c1=O)CCCC3`?
IMP-1 inhibitor: -0.6; PolyA inhibitor: 11.9; NALP3 yeast inh: 12.6; SUMO Mot1 rescue: -14.0; NALP1 yeast inh: -8.3; VIM-2 inh: 8.2*

Results for C[C@@H](CN1C(=O)C(=O)NC[C@@H]1Cc1ccc(O)cc1)NC(=O)Cc1ccccc1 ?
IMP-1 inhibitor: 13.3*; PolyA inhibitor: -11.8; NALP3 yeast inh: -3.7; SUMO Mot1 rescue: 3.1; NALP1 yeast inh: 2.1; VIM-2 inh: -1.1

How did CCOC(=O)c1ccc(NC(=S)N2CCSC2c2c(F)cc(F)cc2F)cc1 (stereo not drawn) do in these assays?
IMP-1 inhibitor: -3.8; PolyA inhibitor: -26.7; NALP3 yeast inh: 3.3; SUMO Mot1 rescue: -20.0; NALP1 yeast inh: 20.7; VIM-2 inh: -3.2

Results for CCc1cc(OCCCCNCc2ccccc2)ccc1Cl ?
IMP-1 inhibitor: -1.6; PolyA inhibitor: -50.3; NALP3 yeast inh: 22.4; SUMO Mot1 rescue: -4.7; NALP1 yeast inh: 63.0*; VIM-2 inh: 0.0

How did Cc1ccc(Cn2c(CCC(=O)O)nc3ncccc3c2=O)cc1 do in these assays?
IMP-1 inhibitor: -3.3; PolyA inhibitor: 13.5; NALP3 yeast inh: 12.9; SUMO Mot1 rescue: -10.7; NALP1 yeast inh: 0.5; VIM-2 inh: -1.8

What do the screens show for `COc1ccc(Cn2c(-c3ccc(OC)cc3)nc3ccccc32)cc1`?
IMP-1 inhibitor: -6.0; PolyA inhibitor: -17.0; NALP3 yeast inh: 23.8; SUMO Mot1 rescue: 541.8; NALP1 yeast inh: 31.3; VIM-2 inh: -1.8

How did CNC(=O)Nc1cccc2cccnc12 do in these assays?
IMP-1 inhibitor: -2.1; PolyA inhibitor: 19.0; NALP3 yeast inh: -4.8; SUMO Mot1 rescue: 6.7; NALP1 yeast inh: 43.7*; VIM-2 inh: -2.5

What do the screens show for `O=C(CC1C[C@H](C(=O)N2CCOCC2)[C@@]2(CCC3CCCC3)c3[nH]c4ccccc4c3CCN2C1=O)NCCCn1ccnc1` (stereo partly drawn)?
NALP3 yeast inh: 8.2; SUMO Mot1 rescue: -4.6

High-throughput results from PubChem BioAssay.
